Results published in the EternaBench riboswitch data.

System: MS2 coat protein
Experiment: apparent Kd, MS2 coat protein; higher = weaker binding; RNA-MaP array
In short: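 Designed RNAs were transcribed on an Illumina sequencing chip from sequenced DNA templates. They were incubated at room temperature with fluorescently labeled MS2 coat protein at 1.5 nM to 3 μM, for 0.8–1.5 h at the lowest to 10–20 min at the highest concentrations, in Tris-HCl pH 7.5 buffer with KCl, MgCl2, BSA, DTT, tRNA and Tween20, with or without input ligand. Apparent Kd is the median of per-cluster binding-curve fits. Designs measured on fewer than 10 clusters were excluded.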

[1] = designed as: OFF switch for flavin mononucleotide, no ligand
[2] = ligand present: flavin mononucleotide, designed as: OFF switch for flavin mononucleotide
[3] = designed as: ON switch for flavin mononucleotide, no ligand
[4] = ligand present: flavin mononucleotide, designed as: ON switch for flavin mononucleotide
[5] = designed as: ON switch for tryptophan, no ligand
[6] = ligand present: tryptophan, designed as: ON switch for tryptophan

| Sequence | apparent Kd [1] [nM] | apparent Kd [2] [nM] | apparent Kd [3] [nM] | apparent Kd [4] [nM] | also measured |
| --- | --- | --- | --- | --- | --- |
| GUUCGGCGAGGAUAUCUGCUACAGUACAUGAGGAUCACCCAUGUGGGUUAUGUCCGGUCCAGAGAAGGCGCUGCCA | 33.4 | 47.9 | – | – | – |
| CAAUGAAACAUUCAGGAUAUGGUACAAGGAACAUGAGGAUCACCCAUGUCAAGAAAAGAAAAUCACCAGAAGGGAACAAGACAAAA | – | – | 41.5 | 32.3 | – |
| CAGUGAAGAGGAUAUACAUGAGGAUCACCCAUGUACCGUGGUCCAUAUCAUAAUUCGAGUAGAAGGCUUAACCA | 114 | 108 | – | – | – |
| UAGAAUACAGGAUAUACAGCGAGAAAUCAUAUAAUAUACACACAUGAGGAUCACCCAUGUAGAAGGGAAUAAGG | 24.9 | 24 | – | – | – |
| UACGAGUAAGGAUAUACACUGACCCAAAGAGUACAGAAAAUGUAGAAGGUACAUGAGGAUCACCCAUGUAGGUG | 85.2 | 94.3 | – | – | – |
| GGGCCCUUCUCAUAGGAUAUACUUUAUACCACAUGAGGAUCACCCAUGUAAACAUAAUUAAGAAAGUAGAAGGAUGACGAAAAUCG | – | – | 10.4 | 8.98 | – |
| AGGAUCCAGGAGAAGGCAACUGUAGUUUGGCAUUGAGGAUAUCCAAAGACCCGCUAGAUAGGAGCACAUGAGGAUCACCCAUGU | – | – | 35.5 | 19.1 | – |
| CUCUCGCAAGGAUAUACACAGUGGAAUAUCAUAAGGUGAACACAUGAGGAUCACCCAUGUAGAAGGUGCAUAAG | – | 38.5 | – | – | – |
| AAGGACAUGAGGAUCACCCAUGUAGAGGAGCGAGGACCGGUACGGCCGCCACUCGGUGACAUUCGAUAAUGCCGAAUAAGACAUC | – | – | – | – | apparent Kd [5]: 23.6 nM; apparent Kd [6]: 22.6 nM |
| GCUACACAUGAGGAUCACCCAUGUCAGGUCACUGAAGGAUAUAUUACUUAAUCCUGGGUCAUAGAAGGUCAAUUGC | – | – | 31.4 | 21.9 | – |
| CGUUCAGUCCAGCGGUUACAUGAGGAUCACCCAUGUUUAGAGAGAAGGGUUGGCACCAGGAUGUAACAGGAUAUCUCGCUUACG | – | – | 171 | 71.5 | – |
| ACAUGAGGAUCACCCAUGUAAAUGAUAUGUCACCAUGAUGUUAGAAGGAAAGCGGAAAGUCAAUUUUAGGAUAUAAUGUAUUGA | – | – | 11.9 | 8.51 | – |
| CAUUUACAUGAGGAUCACCCAUGUUAUUCUACCCAAGGAUAUCGGGAAAGUAGAACAAGUCGAGAAGGUGGUGCGC | – | – | 29.5 | 25.6 | – |
| UGCAGAGAUUGAGGAUAUGUAGUCGAACAUGAGGAUCACCCAUGUUUGGUCCUUCUACACACGGCACAGAAGGCAAGAAAGAGC | 15.1 | 24.3 | – | – | – |
| ACUAGCAUAGGAUAUCACCACAGGUACAUGAGGAUCACCCAUGUGAGACUAGCUAGCUGCUGAGAAGGAUGAAAGG | 27.9 | 23.6 | – | – | – |
| CACUACAUGAGGAUCACCCAUGUCUUCCGACGAGGACCGGUACGGCCGCCACUCGAACCUCCAACUAAUACCUCAACCGUCUGAU | – | – | – | – | apparent Kd [5]: 80.5 nM; apparent Kd [6]: 54.6 nM |
| UAUCUUGAUAGAGGAUAUGAUAUUAAAGAAUAAUCAGAAGGCUAGUCAGAUCUUCUACAUGAGGAUCACCCAUGUUCGCGAACC | 211 | 208 | – | – | – |
| CCUCGUAAUGAGGAUAUUAGGAAUUCUGGUCCAUAAGAAGGCAUGACAUGAGGAUCACCCAUGUAGCGGAUGGG | 102 | 145 | – | – | – |
| AAGCUCUCAGGAUAUACAUGAGGAUCACCCAUGUGGUCGUAUUUAAAGUGGAGCAGCAGUAGAAGGGAGGCGAC | 24.5 | 20.4 | – | – | – |
| CGGCAUGGAACAGGAUAUGGGUAAUUCAUUUGACCAGAAGGGUUCUUCAGCAGCCGUUGCACAUGAGGAUCACCCAUGUCAUAU | – | – | 29.7 | 10 | – |
| UUUGAGGCAGGAUAUAACAUCUUUGACAUGAGGAUCACCCAUGUGGUGUCCCGGUUUUAAUUAGAAGGGCCAGGCU | 692 | 727 | – | – | – |
| GUUGGACAUGAGGAUCACCCAUGUGAAUUGUUUUCCACGUACUAGGAUAUCGCGGGACAAACCAUCGAGAAGGAGUCGACCUAA | 14.4 | 12.2 | – | – | – |
| UCACACGUUGUAGGAUAUGUCACGCAUAGAACAUGAGGAUCACCCAUGUAUCCCUGUCAUGCCAGACAGAAGGACACUAACGCG | 55.5 | 129 | – | – | – |
